From PubChem BioAssay
Only some compounds are listed: those with a hit (about 4.1% of all), similar ones and a draw of the others.
ATG4B inhibitor – blocks human ATG4B protease cleavage of LC3 substrate; Q9Y4P1; ATG4B cleavage of LC3-PLA2, NBD-HPC fluorescence, 1 h; inhibition, % at 8.33 µM; 340,000 tested, 0.51% active; AID 504462; in the data active means inhibition above about 40%
Target sequence (Q9Y4P1 whole entry, looked up): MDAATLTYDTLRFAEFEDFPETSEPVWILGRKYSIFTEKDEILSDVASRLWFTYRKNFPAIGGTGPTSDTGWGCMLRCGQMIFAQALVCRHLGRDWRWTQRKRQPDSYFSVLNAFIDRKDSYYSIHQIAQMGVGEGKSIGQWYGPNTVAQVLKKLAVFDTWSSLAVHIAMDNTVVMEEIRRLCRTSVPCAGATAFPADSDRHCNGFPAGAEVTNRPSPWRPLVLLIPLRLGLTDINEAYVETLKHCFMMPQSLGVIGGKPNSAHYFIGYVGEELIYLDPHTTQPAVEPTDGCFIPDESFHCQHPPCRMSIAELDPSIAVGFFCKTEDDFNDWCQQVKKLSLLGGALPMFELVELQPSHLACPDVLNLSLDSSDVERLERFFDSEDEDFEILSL
MC4R antag cAMP – antagonists of human melanocortin 4 receptor (MC4R) | P32245 | MC4R-expressing cells, MTII-stimulated cAMP, LANCE TR-FRET | inhibition, % at 6.5 µM | 360,000 tested, 0.48% active;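 active means inhibition above its plate's cutoff, the mean of tested wells on that plate plus 3 SD, cut at about 29% in these data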;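 further: 0% = Melanotan II alone and 100% = Melanotan II plus saturating MCL0020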
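System: U2OS cells stably expressing human melanocortin 4 receptor (MC4R). Reagent: Melanotan II challenge after compound preincubation. Doses: 6.5 µM. Times: 30-min compound, 1-h challenge, 1-h detection, room temperature. Measured by: TR-FRET with Eu-cAMP and labeled anti-cAMP, 671 nm. Replicates: singlicate.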
MPTP block – inhibitors of mitochondrial permeability transition pore; inhibition, % at 10 µM; isolated mouse mitochondria, Ca2+ swelling absorbance, 30 min; 360,000 tested, 1.4% active;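 active means inhibition of 50% or more, scaled per plate between neutral and stimulator controls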;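 further: 0% = DMSO wells given calcium and 100% = 1 mM EGTA wells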
MC4R ag barr – activates human MC4R beta-arrestin recruitment | U2OS MC4R beta-arrestin complementation, luminescence; percent of melanotan II response, DMSO zero | activation, % at 8.9 µM | 360,000 tested, 0.98% active | AID 540308;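 active means activation above a per-plate cutoff, the mean activation of sample wells on that plate plus 3 SD, cut at about 8% in these data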
SMARCA2 activ – SMARCA2 function activation, primary screen; MG213 cells, MMTV-luciferase reporter, dexamethasone, overnight; activation, % at 9.1 µM; 370,000 tested, 1% active; in the data active means activation above about 7.8%;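 further: 0% = vehicle wells and 100% = reference activator wells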
SMARCA2 conf – SMARCA2 activation, confirmation screen; shares compounds with SMARCA2 activ; MG213 cells, MMTV-luciferase with dexamethasone, luminescence, overnight; MG213 cells expressing E1A, Rb sequestered; DMSO wells 0%, reference activator 100%; activation, % at 9.1 µM; 3,500 tested, 30% active;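 active means activation above its plate's cutoff, the mean activation of tested wells plus 3 SD, cut at about 7.9% in these data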
VP16 Luc act – GAL4-VP16 reporter activation counter-screen. shares compounds with SMARCA2 activ. HEK293 GAL4-VP16 pG5luc reporter, luciferase luminescence; scaled: DMSO wells 0%, SAHA wells 100%. activation, % at 9.1 µM. AID 686939. 3,500 tested, 41% active;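 active means activation above the solvent-only control well mean plus 3 SD, averaged across control plates, cut at about 5.2% in these data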
An asterisk follows results filed as active; nt = not tested or not shown.

SMILES	ATG4B inhibitor	MC4R antag cAMP	MPTP block	MC4R ag barr	SMARCA2 activ	SMARCA2 conf	VP16 Luc act
N#Cc1ccsc1NC(=O)c1cnccn1	7	1	-2	0	1	nt	nt
O=c1c2cc(F)ccc2sn1-c1ccccc1Cl	nt	-1	12	-2	9.0*	-2	0
COC(=O)C1CN(Cc2cn(Cc3ccc(C)cc3)nn2)CCS(=O)(=O)N1Cc1ccc(C)cc1 (stereo unspecified)	nt	nt	nt	nt	0	nt	nt
CCOC(=O)c1c(O)c2cc(Cl)ccc2n(CC)c1=O	3	-1	1	-1	0	nt	nt
COC(=O)c1sc(-c2ccccc2)cc1NC(=O)C1CC1	1	13	4	-2	8.9*	-4	2
COCCNc1ncnc2c1cnn2-c1ccc(Cl)cc1	-6	3	0	0	8.4*	17*	10*
Cc1cc2c(c(=O)o1)[C@@]1(C(=O)N(C)c3cccc(Br)c31)C1=C(CCCC1=O)O2	nt	nt	nt	nt	-8	nt	nt
Cc1ccc(CN(C(=O)c2cc3ccccc3oc2=O)C2CCS(=O)(=O)C2)cc1 (stereo unspecified)	0	4	0	-1	8.7*	4	4
O=C(NCCCN1CCCC1)c1ccc(CS(=O)(=O)c2ccc(Br)cc2)o1	1	7	0	-2	9.5*	-1	1
Cc1cnc(NC(=O)CN2CCN(c3ccccn3)CC2)s1	-9	1	-2	0	12*	22*	1
CCOc1ccc(NC(=S)Nc2ccc(OC)cc2)cc1	6	7	3	-2	-3	nt	nt
O=[N+]([O-])c1cccc(/C([O-])=C(/C(=S)Nc2ccccc2)[n+]2ccccc2)c1	-2	-2	2	1	8.5*	0	6.3*
Clc1cccc(Cc2c(-c3ccco3)nc3c4ccccc4ccn23)c1	nt	nt	-1	nt	24*	12*	10*
C=C(C)c1ccc(C(C)(C)NC(=O)NCc2ccco2)cc1	13	8	-3	0	-1	nt	nt
CCCCN(C)S(=O)(=O)c1ccc2[nH]c(=O)oc2c1	nt	nt	nt	nt	1	nt	nt
COc1ccc(Cl)cc1NC(=O)COC(=O)c1c(-c2ccccc2)noc1C	-5	12	0	-1	-3	nt	nt
Cc1ccc(S(=O)(=O)Nc2nc3ccccc3nc2NCc2ccco2)cc1	-10	7	0	-1	8.7*	22*	19*
CCOC(=O)c1ccc(Nc2ncnc3c2cnn3C)cc1	-3	0	-1	-2	-3	nt	nt
CCOC(=O)N1C(=O)C[C@](Sc2ccc(OC)cc2)(C(=O)N2CCN(c3ncccn3)CC2)[C@H]1c1ccc(OC)cc1	nt	nt	nt	nt	-3	nt	nt
CC(C)N(C[C@@H]1CSCCS(=O)(=O)N1)C(C)C	nt	nt	nt	nt	-3	nt	nt
Cc1ccc(/C=C/C(=O)NC2CCCCCCC2)o1	-8	-1	2	0	8.0*	20*	4
COc1ccc(/C=N/NC(=O)c2[nH]c3ccc(Br)cc3c2-c2ccccc2)c(C(=O)O)c1OC	21	1	1	-1	-2	nt	nt
O=C(Oc1c(CN2CCOCC2)cc(Cl)c2cccnc12)c1cccs1	4	18	-5	-2	33*	16*	1
COc1ccc(OCCC(=O)OCC(=O)NCc2ccccc2)cc1	-1	6	7	-1	9.8*	-1	2
COc1cc(CN(C)C)cc(C=O)c1O	-2	2	-1	2	nt	nt	nt
SMILES	ATG4B inhibitor	MC4R antag cAMP	MPTP block	MC4R ag barr	SMARCA2 activ	SMARCA2 conf	VP16 Luc act
NS(=O)(=O)c1cccc(NC(=O)c2cc(=O)c3ccccc3o2)c1	-7	6	1	-2	0	nt	nt
O=C(NCCc1c[nH]c2ccccc12)OCc1cn(-c2cccc(C(F)(F)F)c2)nn1	nt	nt	nt	nt	-4	nt	nt
COc1ccc(NC(=S)NNC(=O)c2cccs2)cc1	17	5	-12	1	8.8*	0	4
COc1ccc(-n2c(SCC(=O)N3CCCCC3)nc3ccccc3c2=O)cc1	16	-4	0	0	1	nt	nt
O=C(Nc1ccc2c(c1)OCO2)c1cc(-c2cccc(O)c2)on1	5	-1	0	-3	2	nt	nt
O=C(CSc1nnc2ccccn12)Nc1ncc(Cl)cc1Cl	1	14	-2	1	9.5*	8.4*	3
CC(C)C[C@@H]1COc2cc(Br)ccc2S(=O)(=O)N1Cc1cn(Cc2ccccc2)nn1	nt	nt	nt	nt	-5	nt	nt
Nc1ccccc1C=C1Cc2ccccc2C1=O	2	-11	0	-1	7	nt	nt
O=C(Oc1cccc(-c2cnc3ccccc3n2)c1)c1ccco1	9	-11	-2	1	10*	8.7*	13*
Cc1cc(C(=O)CSc2ncccn2)c(C)n1Cc1ccco1	0	8	2	-2	9.9*	9.9*	8.5*
COc1ccc(C[C@H](C)NC[C@@H](O)c2ccc(O)c(NC=O)c2)cc1	-7	nt	0	nt	14*	12*	15*
O=C(Nc1ccccc1C(=O)NCCc1ccccc1)c1ccco1	4	8	0	-1	9.1*	11*	7.4*
Cc1cccc2nc(-c3cccnc3)c(Nc3ccccc3)n12	-5	6	1	0	-5	nt	nt
COC(=O)c1cccc(NC(=O)CSc2nnc(COc3cccc(C)c3)n2C)c1	-8	4	1	-1	-1	nt	nt
COc1ccc(/C=N\NC(=O)C2CCCC2)cc1Br	-4	1	0	-3	9.0*	7	4
CC(=O)N1N=C(c2cccc(NS(C)(=O)=O)c2)CC1c1ccc2c(c1)OCO2 (stereo unspecified)	-3	8	0	-1	2	nt	nt
O=C(Nc1ccc(CCC(=O)N2CCCC2)cc1)c1ncn[nH]1	-2	-5	-1	-3	8.2*	-5	2
O=C(CSc1nc2ccccc2c(=O)n1-c1ccc(Cl)cc1)NNC(=S)Nc1ccccc1	nt	nt	nt	nt	4	nt	nt
CCN(CC)c1c(C)nc2ccc(C(=O)N3CCN(C(=O)c4ccco4)CC3)cn12	nt	-3	0	-2	9.4*	-1	0
COCC(C)NC(=O)c1noc2c1CCc1cc(OC)ccc1-2 (stereo unspecified)	-2	6	-1	-2	9.7*	3	11*
Cc1ccccc1OCC(=O)Nc1ccncc1	-3	-4	4	0	-3	nt	nt
COC(=O)C1=C(C)N(Cc2ccccc2C(F)(F)F)C(=NCc2ccccc2C(F)(F)F)NC1c1ccc(C(F)(F)F)cc1 (stereo unspecified)	nt	nt	nt	nt	-3	nt	nt
COc1ccc(-c2nnc3sc(-c4cccs4)nn23)cc1OC	-13	-14	-1	-1	-1	nt	nt
CC(C)[C@H](CO)Nc1nc(NCc2ccc(S(N)(=O)=O)cc2)c2ncn(C(C)C)c2n1	4	5	-1	-2	10*	7.9*	0
